This is a sample that favours compounds with a hit; in the whole collection about 2.1% have one here.
ASAP1 inh: blocks human ASAP1-stimulated Arf1 GTP hydrolysis; Q9ULH1; GDP FP detection; inhibition, % at 16.5 µM; 360,000 compounds, 0.19% hits; in the data active means inhibition above about 25%;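 further: 0% = vehicle with enzyme and substrate and 100% = no enzyme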
Target sequence (Q9ULH1 325-724 limits assumed): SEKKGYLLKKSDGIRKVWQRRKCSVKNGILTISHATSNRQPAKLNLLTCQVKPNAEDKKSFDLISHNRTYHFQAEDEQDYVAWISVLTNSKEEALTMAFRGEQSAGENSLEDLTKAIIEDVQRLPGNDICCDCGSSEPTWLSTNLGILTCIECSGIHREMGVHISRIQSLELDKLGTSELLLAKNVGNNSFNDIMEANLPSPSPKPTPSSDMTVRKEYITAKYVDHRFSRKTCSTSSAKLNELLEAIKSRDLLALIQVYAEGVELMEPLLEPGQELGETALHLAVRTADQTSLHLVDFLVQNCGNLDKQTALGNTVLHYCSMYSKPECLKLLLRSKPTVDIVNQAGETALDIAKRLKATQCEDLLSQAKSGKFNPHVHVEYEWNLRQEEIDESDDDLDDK
C2C12 statin: protects C2C12 myotubes from simvastatin toxicity | ATP luminescence, 48 h; scaled: DMSO 0, geranylgeraniol control 100 | rescue of ATP level, % at 7.49 µM | AID 602340 | 330,000 compounds, 0.78% hits;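 active means mean ATP rescue above about 67%, or every replicate alone reaching that limit, limit read from the data, passing the limit was not always enough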;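 further: myotubes were challenged with 10 µM simvastatin during compound exposure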
APOBEC3A inh: blocks human APOBEC3A ssDNA deamination; AID 493011; inhibition, % at 20 µM; P31941; recombinant A3A, FAM/TAMRA ssDNA deamination fluorescence; 330,000 compounds, 0.41% hits;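 active means at least 40% inhibition at 20 µM here, with at most 30% in a related deaminase screen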;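 further: plate controls were A3A with DMSO for no effect and wells lacking A3A enzyme for full effect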
Target sequence (P31941 whole entry, looked up): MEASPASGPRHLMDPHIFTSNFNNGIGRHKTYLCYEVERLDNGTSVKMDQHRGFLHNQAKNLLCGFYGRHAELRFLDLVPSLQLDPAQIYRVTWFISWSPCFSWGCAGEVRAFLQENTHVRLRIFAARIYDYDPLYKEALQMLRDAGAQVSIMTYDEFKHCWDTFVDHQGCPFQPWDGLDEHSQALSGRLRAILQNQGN
ARFGAP1 inh: inhibits rat ARF GTPase activating protein 1. Arfgap1-stimulated ARF1 GTP hydrolysis, GDP FP detection. AID 651572. Q62848. 360,000 compounds, 0.26% hits. inhibition, % at 16.5 µM;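 active means inhibition above a per-plate limit, mean inhibition of low control wells plus 3 SD, cut at about 25% in these data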;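 further: 0% = DMSO wells with enzyme and 100% = wells lacking Arfgap1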
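Replicates: Single well per compound | Assay system: Truncated rat Arfgap1 GAP domain | Control set: No-Arfgap1 wells (100%) versus DMSO full-reaction wells (0%) | Times: Enzyme reaction 120 min at 25 °C after 20 min preincubation | Reagent: Human ARF1(Δ1-17)-GTP substrate | Measured by: Tracer-displacement fluorescence polarization with EDTA stop, 620/688 nm | Measure: Percent inhibition of Arfgap1-stimulated GTP hydrolysis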
SUMO Mot1 rescue: blocks SUMOylation pathway, rescuing yeast Mot1-301 growth | S. cerevisiae Mot1-301 growth rescue, ATP luminescence, 38.5C; percent above DMSO median, 100 means doubled | growth rescue, % at 18.8 µM | 320,000 compounds, 1% hits | AID 2716;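 active means every valid replicate shows activation above 250% relative to neutral control wells; inactive means the rest, any valid replicate at or below 250%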;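 further: OY570 slx delta 5 strain wells were the positive control but not used for scaling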
A3G deaminase: inhibitors of human APOBEC3G DNA deaminase | inhibition, % at 20 µM | recombinant A3G, ssDNA deamination FAM/TAMRA fluorescence | 330,000 compounds, 0.28% hits | AID 493012;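 active means inhibition of at least 40% at 20 µM, with no more than 30% in the related APOBEC3A deaminase screen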;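 further: plate controls were DMSO wells with A3G for no effect and wells lacking A3G enzyme for full effect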
Yeast Mot1 SUMO: inhibits SUMO pathway, affecting Mot1-301 yeast growth; shares compounds with SUMO Mot1 rescue; S. cerevisiae Mot1-301 galactose growth, ATP luminescence, 24 h; -100 = growth of slx-deleted rescue strain; growth activity, percent, % at 42 µM; 2,300 tested, under 10 active; AID 493004;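 active means Signal drops as the depositor expects, and the fitted half-maximal dose is no more than ten times the top valid tested dose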;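 further: more negative values mean stronger growth rescue toward the control strain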
Starred values were filed as active, the others as inactive.

What do the screens show for `O=C(O)CCC(=O)Nc1cccc(-c2nnc(-c3ccccc3)o2)c1`?
ASAP1 inh: 14; C2C12 statin: 12; APOBEC3A inh: 4; ARFGAP1 inh: -4; SUMO Mot1 rescue: 112; A3G deaminase: 3

How did COC(=O)C[C@@H]1CC[C@@H]2[C@H](COC[C@@H](O)CN2CCC(F)(F)F)O1 do in these assays?
C2C12 statin: 12

How did CCOC(=O)/C(N=Nc1sc(C(=O)OCC)c(C)c1C(=O)OCC)=C(\C)O do in these assays?
APOBEC3A inh: 2; SUMO Mot1 rescue: 50; A3G deaminase: 2

How did C[C@@H]1CN([C@H](C)CO)C(=O)c2cc(NC(=O)Nc3ccccc3)ccc2O[C@H]1CN(C)S(=O)(=O)c1ccccc1 do in these assays?
C2C12 statin: -55

How did Cc1ccc2nc(/C(C#N)=C\c3cc(O)ccc3[N+](=O)[O-])[nH]c2c1 do in these assays?
ASAP1 inh: -1; APOBEC3A inh: -2; ARFGAP1 inh: 8; SUMO Mot1 rescue: 503*; A3G deaminase: -4; Yeast Mot1 SUMO: 0

What do the screens show for `Cc1ccccc1Nc1cc(=O)oc2ccccc12`?
ASAP1 inh: -6; C2C12 statin: 1; APOBEC3A inh: -3; ARFGAP1 inh: 4; SUMO Mot1 rescue: 370*; A3G deaminase: -5; Yeast Mot1 SUMO: 1

What do the screens show for `COc1ccccc1CC(=O)N1CCN(S(=O)(=O)c2ccccc2F)CC1`?
ASAP1 inh: -8; C2C12 statin: 10; APOBEC3A inh: -1; ARFGAP1 inh: -7; SUMO Mot1 rescue: 96; A3G deaminase: -1

Results for CC(=O)Nc1cc(-c2ccc(N3CCN(C)CC3)cc2)cn2c(-c3ccccc3)cnc12 ?
ASAP1 inh: 6; C2C12 statin: 8; ARFGAP1 inh: 6

What do the screens show for `Cc1ccc(NS(=O)(=O)c2cc(C(=O)Nc3cccc([N+](=O)[O-])c3)ccc2C)cc1`?
ASAP1 inh: 5; APOBEC3A inh: 0; ARFGAP1 inh: 22; SUMO Mot1 rescue: 476*; A3G deaminase: -8; Yeast Mot1 SUMO: 1

What do the screens show for `CCC(CC)C(=O)Nc1ccc(Sc2ccc([N+](=O)[O-])cc2)cc1`?
ASAP1 inh: 7; C2C12 statin: -33; APOBEC3A inh: 0; ARFGAP1 inh: 6; SUMO Mot1 rescue: 12; A3G deaminase: -5

What do the screens show for `Cc1ccc(Sc2cnccc2C#N)cc1`?
ASAP1 inh: 7; C2C12 statin: 6; APOBEC3A inh: -4; ARFGAP1 inh: 12; SUMO Mot1 rescue: 618*; A3G deaminase: 3; Yeast Mot1 SUMO: 2

Results for Nn1c(SCC(=O)N2CCCC2)nnc1C1CCCCC1 ?
ASAP1 inh: -10; C2C12 statin: 1; ARFGAP1 inh: 3

Results for CCN(CC)S(=O)(=O)c1ccc(NC(=O)C(C)N(c2ccccc2)S(C)(=O)=O)cc1 (centres undefined) ?
ASAP1 inh: 6; APOBEC3A inh: 3; ARFGAP1 inh: 3; SUMO Mot1 rescue: active; A3G deaminase: -3; Yeast Mot1 SUMO: 0

What do the screens show for `O=C(COC(=O)C1COc2ccccc2O1)NC1CCS(=O)(=O)C1` (centres undefined)?
ASAP1 inh: -18; C2C12 statin: 0; APOBEC3A inh: 0; ARFGAP1 inh: -2; SUMO Mot1 rescue: 473*; A3G deaminase: -1; Yeast Mot1 SUMO: 0

What do the screens show for `COc1cccc(NC(=O)CN(C)C(=O)c2ccccc2OCc2c(C)noc2C)c1`?
ASAP1 inh: -1; APOBEC3A inh: 2; ARFGAP1 inh: 7; SUMO Mot1 rescue: active; A3G deaminase: -8; Yeast Mot1 SUMO: 1

How did O=C(N/C(=C/c1ccc2c(c1)OCO2)C(=O)N1CCOCC1)c1cccs1 do in these assays?
ASAP1 inh: 10; C2C12 statin: 2; APOBEC3A inh: 5; ARFGAP1 inh: 2; SUMO Mot1 rescue: 765*; A3G deaminase: 2; Yeast Mot1 SUMO: -1

Results for CCOC(=O)CCCNC(=O)CN1CCC(c2nc3ccccc3s2)CC1 ?
ASAP1 inh: -14; C2C12 statin: 2; APOBEC3A inh: 5; ARFGAP1 inh: 7; SUMO Mot1 rescue: -4; A3G deaminase: -12

How did Cc1ccc(S(=O)(=O)N2[C@@H](c3ccccc3)C(C(=O)O)=CC[C@H]2c2ccc(Cl)cc2)cc1 do in these assays?
ASAP1 inh: 6; C2C12 statin: -1; APOBEC3A inh: -3; ARFGAP1 inh: -10; SUMO Mot1 rescue: 377*; A3G deaminase: -11; Yeast Mot1 SUMO: -1

What do the screens show for `O=C(Cc1cccs1)Nc1cccc(-c2nnc(-c3ccco3)o2)c1`?
ASAP1 inh: 3; C2C12 statin: -1; APOBEC3A inh: -4; ARFGAP1 inh: 22; SUMO Mot1 rescue: 522*; A3G deaminase: -7; Yeast Mot1 SUMO: -1

How did C[C@@H]1CN([C@@H](C)CO)C(=O)c2cc(NC(=O)C3CC3)ccc2O[C@@H]1CN(C)Cc1ccc2c(c1)OCO2 do in these assays?
C2C12 statin: 9

Results for COc1cccc(-c2nnc(SCC(=O)N(C(C)C)C(C)C)o2)c1 ?
ASAP1 inh: -13; C2C12 statin: -6; APOBEC3A inh: -4; ARFGAP1 inh: 8; SUMO Mot1 rescue: 23; A3G deaminase: -12

How did O=C(C[C@@H]1CC[C@H]2[C@@H](COC[C@H](O)CN2C(=O)Nc2cccc(Cl)c2)O1)N1CCCCC1 do in these assays?
C2C12 statin: -23

How did Cc1nn(C)c(C)c1-c1c(C#N)c(N)nc2c1CCCCCC2 do in these assays?
ASAP1 inh: -10; APOBEC3A inh: 1; ARFGAP1 inh: 3; SUMO Mot1 rescue: active; A3G deaminase: 0; Yeast Mot1 SUMO: 0

How did COc1ccc(NC(=O)Nc2ccc3c(c2)CC(=O)N([C@@H](C)CO)C[C@@H](C)[C@H](CN(C)C(=O)Nc2ccccc2)O3)cc1 do in these assays?
C2C12 statin: 1

Results for CCC1(c2ccccc2)NC(=O)N(CC(=O)N(C)CC(=O)Nc2ccc(F)c(F)c2F)C1=O (centres undefined) ?
ASAP1 inh: -10; C2C12 statin: -9; APOBEC3A inh: 63; ARFGAP1 inh: -3; SUMO Mot1 rescue: 609*; A3G deaminase: 42; Yeast Mot1 SUMO: 1

Results for COc1cccc(S(=O)(=O)N2C[C@@H](O)COC[C@H]3O[C@@H](CC(=O)Nc4ccccc4)CC[C@@H]32)c1 ?
C2C12 statin: 13
